Experimental data taken from ChEMBL document CHEMBL1154253, “Synthesis and serotonin transporter activity of sulphur-substituted alpha-alkyl phenethylamines as a new class of anticancer agents” (Eur J Med Chem, 2009).

Legend:
[1] = biological target: Sodium-dependent serotonin transporter (Rattus norvegicus, UniProt P31652); assay: Inhibition of [3H]5-HT reuptake at rat SERT expressed in HEK293 cells after 2 mins by liquid scintillation counting; format: cell-based
HEK293 = assay: Cytotoxicity against human HEK293 cells after 48 hrs by neutral red assay; format: cell-based; conditions: HEK293, 48 h, read-out: pEC50 (converted)
How it was run: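 Neutral Red uptake: 5 × 10⁴ cells/well grown 24–36 h to sub-confluence, then treated 48 h. Cells incubated 3 ± 1 h with NR dye, washed and solubilised in 50% ethanol–1% acetic acid, and absorbance read at 540 nm (690 nm background). Viability given as % of vehicle-treated cells. pEC50 obtained by sigmoidal regression (Hill slope 1) using 4 concentrations in triplicate on two independent days. SERT-line values compared with parental HEK293 by two-way ANOVA with Bonferroni test. Sodium azide 30 mM and Triton-X 2% as positive controls.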

SH-SY5Y = assay: Cytotoxicity against human SH-SY5Y cells after 48 hrs by neutral red assay; format: functional, cell-based
MCF7 [2] = assay: Antiproliferative activity against human MCF7 cells at 50 uM after 24 hrs by alamar blue assay; format: functional
How it was run: (§1)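 Alamar Blue viability: 1–5 × 10⁴ cells/well seeded, drug-treated for the stated time, then 10 µl Alamar Blue added and incubated 4–6 h at 37 °C in the dark. Fluorescence read at ex 544/em 590 nm, medium-only background subtracted, untreated cells = 100% viability. Taxol 10 µM as positive control. Mean ± S.E.M. of six points (triplicate on two independent days).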

[3] = Antiproliferative activity against human MUTU-I cells assessed as cell viability at 50 uM after 24 hrs by alamar blue assay; format: functional; conditions: read-out: Activity; how it was run: as §1
DG-75 [4] = assay: Antiproliferative activity against human DG75 cells assessed as cell viability at 50 uM after 72 hrs by alamar blue assay; format: functional; conditions: DG-75, 72 h, read-out: Activity; how it was run: as §1
[5] = Antiproliferative activity against human MUTU-I cells at 50 uM after 24 hrs by alamar blue assay; format: functional; how it was run: as §1
DG-75 [6] = assay: Antiproliferative activity against human DG75 cells at 50 uM after 72 hrs by alamar blue assay; format: functional; how it was run: as §1
[7] = Antiproliferative activity against […] cells at 50 uM after 24 hrs by alamar blue assay; format: functional, 4T1; how it was run: as §1
MDA-MB-231 = assay: Antiproliferative activity against human MDA-MB-231 cells at 50 uM after 24 hrs by alamar blue assay; format: functional; how it was run: as §1
DG-75 [8] = assay: Induction of apoptosis in human DG75 cells after 72 hrs by annexin V-propidium iodide staining-based FACS analysis; format: functional, cell-based; conditions: DG-75, 72 h
[9] = Induction of apoptosis in human MUTU-I cells after 24 hrs by annexin V-propidium iodide staining-based FACS analysis; format: functional, cell-based
HL-60 [10] = assay: Induction of apoptosis in human HL60 cells after 24 hrs by annexin V-propidium iodide staining-based FACS analysis; format: functional, cell-based; conditions: HL-60, 24 h
DG-75 [11] = assay: Induction of apoptosis in human DG75 cells at 10 to 50 uM after 72 hrs by annexin V-propidium iodide staining-based FACS analysis; format: functional
[12] = Induction of apoptosis in human MUTU-I cells at 10 to 50 uM after 24 hrs by annexin V-propidium iodide staining-based FACS analysis; format: functional
HL-60 [13] = assay: Induction of apoptosis in human HL60 cells at 10 to 50 uM after 24 hrs by annexin V-propidium iodide staining-based FACS analysis; format: functional
DG-75 [14] = assay: Induction of apoptosis in human DG75 cells at 50 uM after 72 hrs by annexin V-propidium iodide staining-based FACS analysis; format: functional
PBMC = assay: Cytotoxicity against human PBMC at 10 uM after 24 hrs by alamar blue assay; format: cell-based
How it was run: (§2)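 PBMCs from a healthy donor, separated on Ficoll and resuspended in IMDM with FCS and penicillin/streptomycin. Seeded at 1–5 × 10⁴ cells/200 µl and treated 24 h. Alamar Blue added, fluorescence read at ex 544/em 590 nm, background subtracted, untreated cells = 100% viability. Mean + S.E.M.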

[15] = Cytotoxicity against human PBMC assessed as cell viability at 50 uM after 24 hrs by alamar blue assay; format: cell-based; conditions: read-out: Activity; how it was run: as §2
MCF7 [16] = assay: Antiproliferative activity against human MCF7 cells assessed as cell viability at 50 uM after 24 hrs by alamar blue assay; format: functional; conditions: MCF7, 24 h, read-out: Activity; how it was run: as §1

Sodium-dependent serotonin transporter, sequence (P31652 whole entry): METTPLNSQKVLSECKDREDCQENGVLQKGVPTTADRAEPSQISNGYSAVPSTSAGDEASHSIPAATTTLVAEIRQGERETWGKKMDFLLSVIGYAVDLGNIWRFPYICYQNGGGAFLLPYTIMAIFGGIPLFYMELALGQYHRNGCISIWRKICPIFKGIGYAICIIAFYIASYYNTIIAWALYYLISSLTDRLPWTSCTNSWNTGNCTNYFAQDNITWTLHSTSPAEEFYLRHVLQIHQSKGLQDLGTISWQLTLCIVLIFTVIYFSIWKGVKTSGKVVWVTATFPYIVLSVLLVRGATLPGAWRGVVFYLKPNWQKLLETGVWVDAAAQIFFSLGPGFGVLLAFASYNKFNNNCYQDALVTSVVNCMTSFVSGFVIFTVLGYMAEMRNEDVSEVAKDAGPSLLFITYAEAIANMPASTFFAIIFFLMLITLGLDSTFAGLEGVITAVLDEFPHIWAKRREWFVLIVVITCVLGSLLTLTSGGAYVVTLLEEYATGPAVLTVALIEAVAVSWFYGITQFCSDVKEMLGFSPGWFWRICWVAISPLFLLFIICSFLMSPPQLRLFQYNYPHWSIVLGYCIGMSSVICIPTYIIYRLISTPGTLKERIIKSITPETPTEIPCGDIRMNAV

CC(N)Cc1ccc(Sc2ccccc2)cc1 (stereo unspecified)
IC50 [1]: 14.3 µM | EC50 (HEK293): 2.75 µM | EC50 (SH-SY5Y; read-out: EC50): 1 µM | EC50 (SH-SY5Y; read-out: pEC50 (converted)): 13.2 µM | Activity (MCF7 [2]): 40% | viability at 50 µM [3]: 10% | viability at 50 µM (DG-75 [4]): 10% | Activity [5]: 90% | Activity (DG-75 [6]): 90% | Activity [7]: 90% | Activity (MDA-MB-231): 90% | EC50 (DG-75 [8]): 23.7 µM | EC50 [9]: 14.2 µM | EC50 (HL-60 [10]): 19.6 µM | Activity (DG-75 [11]): 40% | Activity [12]: 40% | Activity (HL-60 [13]): 40% | Activity (DG-75 [14]): 40% | Activity (PBMC): Non-toxic | viability at 24 h, 50 µM [15]: 50% | viability at 50 µM (MCF7 [16]): < 10%
